Results from ChEMBL document CHEMBL2034843, “3α-Hydroxymasticadienonic acid as an antiproliferative agent that impairs mitochondrial functions” (J Nat Prod, 2012).
Calls of active or inactive are those of the source. The calls are words filed in the database; no cut-off is given here.

Experiments:
Rattus norvegicus [1] = species: Rattus norvegicus; test: Hepatoprotective activity in rat liver assessed as inhibition of colloid-osmotic mitochondrial swelling at 100 uM by spectrophotometric analysis in presence of 90 uM Ca2+; format: functional; conditions: Mitochondria
In short: (§1)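 Absorbance change at 540 nm of rat liver mitochondrial suspensions (1 mg protein/mL, 20 °C, succinate/rotenone energized, 250 mM sucrose, 10 mM HEPES pH 7.4, 1 mM phosphate); a fall in absorbance taken as swelling. Ca2+ at 50, 70 or 90 μM as specified, or omitted. Runs repeated at least four times.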

Rattus norvegicus [2] = species: Rattus norvegicus; test: Induction of mitochondrial dysfunction in rat liver mitochondria assessed as increase in colloid-osmotic swelling at 10 to 100 uM by spectrophotometric analysis; format: functional; in short: as §1
Rattus norvegicus [3] = species: Rattus norvegicus; test: Induction of mitochondrial dysfunction in Ca2+-stimulated rat liver mitochondria assessed as decrease in mitochondrial redox level at 10 uM after 15 mins by absorption spectrophotometric analysis in presence of N-ethylmaleimide; format: functional
In short: (§2)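 Mitochondrial protein thiol oxidation assayed per Santos et al. after 15 min incubation of rat liver mitochondria (1 mg protein/mL, 20 °C, succinate/rotenone standard medium). Results as % reduced thiols, mean ± SD, four independent experiments.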

Rattus norvegicus [4] = species: Rattus norvegicus; test: Induction of mitochondrial dysfunction in rat liver mitochondria assessed as increase in colloid-osmotic swelling at 10 uM by spectrophotometric analysis in presence of 50 uM Ca2+; format: functional; in short: as §1
Rattus norvegicus [5] = species: Rattus norvegicus; test: Induction of mitochondrial dysfunction in rat liver mitochondria assessed as cytochrome c release at 10 uM after 15 mins by Western blot analysis in presence of Ca2+; format: functional
In short: (§3)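 Mitochondria (1 mg protein/mL) held 15 min at 20 °C in standard succinate/rotenone medium with or without Ca2+, then centrifuged 13000g, 10 min, 4 °C. Supernatants concentrated, resolved by SDS-PAGE (15% for cyt c, 10% for AIF) and immunoblotted with mouse anti-cyt c or rabbit anti-AIF.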

Rattus norvegicus [6] = species: Rattus norvegicus; test: Induction of mitochondrial dysfunction in rat liver mitochondria assessed as increase in colloid-osmotic swelling at 100 uM by spectrophotometric analysis in presence of 50 uM Ca2+; format: functional; in short: as §1
Rattus norvegicus [7] = species: Rattus norvegicus; test: Induction of mitochondrial dysfunction in rat liver mitochondria assessed as increase in mitochondrial swelling at < 20 uM by spectrophotometric analysis in presence of 70 uM Ca2+; format: functional; in short: as §1
Rattus norvegicus [8] = species: Rattus norvegicus; test: Induction of mitochondrial dysfunction in rat liver mitochondria assessed as increase in colloid-osmotic swelling at 10 uM by spectrophotometric analysis in presence of 50 uM Ca2+ and AdNT; format: functional
In short: (§4)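 Swelling read as the 540 nm absorbance decrease in succinate-energized rat liver mitochondria (1 mg protein/mL, 20 °C, pH 7.4 sucrose/HEPES medium) with 50 μM Ca2+. Added agents where indicated: 1 μM CsA, 5 μM bongkrekic acid, 1 mM ADP, 2 μM ruthenium red, 10 μM NEM, 1 mM DTE. At least five repeats.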

Rattus norvegicus [9] = species: Rattus norvegicus; test: Hepatoprotective activity in rat liver mitochondria assessed as inhibition of Ca2+-induced mitochondrial swelling at > 20 uM by spectrophotometric analysis; format: functional; in short: as §1
Rattus norvegicus [10] = species: Rattus norvegicus; test: Induction of mitochondrial dysfunction in rat liver mitochondria assessed as rapid accumulation of Ca2+ at 10 uM by spectrophotometric analysis; format: functional
In short: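 Rat liver mitochondria, isolated by differential centrifugation in sucrose/HEPES/EGTA buffer, were incubated at 1 mg protein/mL and 20 °C. Ca2+ content of mitochondrial pellets was measured by atomic absorption spectroscopy.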

Rattus norvegicus [11] = species: Rattus norvegicus; test: Induction of mitochondrial dysfunction in rat liver mitochondria assessed as apoptosis inducing factor release at 10 uM after 15 mins by Western blot analysis in presence of Ca2+; format: functional; in short: as §3
Rattus norvegicus [12] = species: Rattus norvegicus; test: Induction of mitochondrial dysfunction in rat liver mitochondria assessed as decrease in mitochondrial pyridine nucleotide redox level at 10 uM after 15 mins by fluorometric analysis in presence of Ca2+
Rattus norvegicus [13] = species: Rattus norvegicus; test: Induction of mitochondrial dysfunction in rat liver mitochondria assessed as initial uptake of Ca2+ per mg protein at 100 uM measured immediately by spectrophotometric analysis; format: functional
In short: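 Ca2+ movements in rat liver mitochondria (1 mg protein/mL, 20 °C, succinate/rotenone medium) exposed to 70 μM Ca2+; Ca2+ in mitochondrial pellets measured by atomic absorption spectroscopy, uptake expressed per mg protein.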

Rattus norvegicus [14] = species: Rattus norvegicus; test: Hepatoprotective activity in rat liver mitochondria assessed as change in mitochondrial pyridine nucleotide redox level at 100 uM after 15 mins by fluorometric analysis in presence of Ca2+
Rattus norvegicus [15] = species: Rattus norvegicus; test: Induction of mitochondrial dysfunction in rat liver mitochondria assessed as apoptosis inducing factor release at 100 uM after 15 mins by Western blot analysis in presence of Ca2+; format: functional; in short: as §3
Rattus norvegicus [16] = species: Rattus norvegicus; test: Induction of mitochondrial bioenergetics dysfunction in rat liver mitochondria assessed as decrease in respiratory control index at 50 uM by using clark electrode; format: functional
In short: (§5)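 Isolated rat liver mitochondria (1 mg protein/mL), 20 °C, sucrose/HEPES pH 7.4 medium with 5 mM succinate plus 1.25 μM rotenone and 1 mM phosphate. O2 uptake followed with a Clark electrode; 300 μM ADP added to start state 3. RCI = V3/V4 (state 3 over state 4 rate). Five experiments.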

Rattus norvegicus [17] = species: Rattus norvegicus; test: Induction of mitochondrial dysfunction in rat liver mitochondria assessed as change in membrane potential by spectrophotometric analysis; format: functional
Rattus norvegicus [18] = species: Rattus norvegicus; test: Induction of mitochondrial dysfunction in rat liver mitochondria assessed as increase in colloid-osmotic swelling at 10 uM by spectrophotometric analysis in presence of 50 uM Ca2+ and cyclosporin A; format: functional; in short: as §4
Rattus norvegicus [19] = species: Rattus norvegicus; test: Induction of mitochondrial bioenergetics dysfunction in rat liver mitochondria assessed as decrease in respiratory control index at 25 uM by using clark electrode; format: functional; in short: as §5
Rattus norvegicus [20] = species: Rattus norvegicus; test: Induction of mitochondrial dysfunction in Ca2+-stimulated rat liver mitochondria assessed as decrease in SH mitochondrial redox level at 10 uM after 15 mins by absorption spectrophotometric analysis in presence of dithiothreitol; format: functional; in short: as §2
Rattus norvegicus [21] = species: Rattus norvegicus; test: Induction of mitochondrial dysfunction in rat liver mitochondria assessed as decrease in membrane potential at 1 uM by spectrophotometric analysis in presence of 50 uM Ca2+; format: functional; conditions: in the assay text read “TPP+-selective electrode” for “spectrophotometric analysis”, TDE = time-dependent effect
In short: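 Membrane potential (ΔΨ) derived from TPP+ distribution across the inner membrane, measured with a TPP+-selective electrode. Ca2+ 50 μM where indicated; cyclosporin A 1 μM where indicated.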

Rattus norvegicus [22] = species: Rattus norvegicus; test: Induction of mitochondrial dysfunction in Ca2+-stimulated rat liver mitochondria assessed as decrease in mitochondrial redox level at 10 uM after 15 mins by absorption spectrophotometric analysis in presence of Ca2+ transport inhibitor ruthedium red; format: functional; in short: as §2
Rattus norvegicus [23] = species: Rattus norvegicus; test: Hepatoprotective activity in rat liver mitochondria assessed as inhibition of Ca2+-induced mitochondrial swelling at 100 uM by spectrophotometric analysis; format: functional; in short: as §1
Rattus norvegicus [24] = species: Rattus norvegicus; test: Induction of mitochondrial dysfunction in rat liver mitochondria assessed as increase in colloid-osmotic swelling at 10 uM by spectrophotometric analysis in presence of 50 uM Ca2+ and ADP; format: functional; in short: as §4
Rattus norvegicus [25] = species: Rattus norvegicus; test: Induction of mitochondrial dysfunction in Ca2+-stimulated rat liver mitochondria assessed as decrease in mitochondrial redox level at 10 uM after 15 mins by absorption spectrophotometric analysis in presence of cyclosporin A; format: functional; in short: as §2
Rattus norvegicus [26] = species: Rattus norvegicus; test: Induction of mitochondrial dysfunction in rat liver mitochondria assessed as decrease in mitochondrial redox level at 10 uM after 15 mins by absorption spectrophotometric analysis in presence of 50 uM Ca2+; format: functional; set-up: scale not given: the % may be the effect or the level left; in short: as §2

With `C/C(=C/CC[C@H](C)[C@@H]1CC[C@]2(C)C3=CC[C@H]4C(C)(C)[C@H](O)CC[C@]4(C)[C@H]3CC[C@@]12C)C(=O)O` the inhibition (Rattus norvegicus [1]) was “Active”, the Activity (Rattus norvegicus [2]) was “inactive” and the Activity (Rattus norvegicus [3]) was “inactive”. For the same molecule, the Activity (Rattus norvegicus [4]) was “Active”, the Activity (Rattus norvegicus [5]) was “Active” and the Activity (Rattus norvegicus [6]) was “Active”. The Activity (Rattus norvegicus [7]) was “Active”, the Activity (Rattus norvegicus [8]) was “inactive” and the Activity (Rattus norvegicus [9]) was “Active”. The Activity (Rattus norvegicus [10]) was “Active”, the Activity (Rattus norvegicus [11]) was “Active” and the Activity (Rattus norvegicus [12]) was “Active”. The Activity (Rattus norvegicus [13]) was 20 nmol, the Activity (Rattus norvegicus [14]) was “Active” and the Activity (Rattus norvegicus [15]) was “inactive”. The Activity (Rattus norvegicus [16]) was “Active”, the Activity (Rattus norvegicus [17]) was “Dose-dependent effect” and the Activity (Rattus norvegicus [18]) was “inactive”. For the same molecule, the Activity (Rattus norvegicus [19]) was “Active”, the Activity (Rattus norvegicus [20]) was “inactive” and the Activity (Rattus norvegicus [21]) was “tde”. For the same molecule, the Activity (Rattus norvegicus [22]) was “inactive”, the inhibition (Rattus norvegicus [23]) was “Active” and the Activity (Rattus norvegicus [24]) was “inactive”. For the same molecule, the Activity (Rattus norvegicus [25]) was “inactive” and the Activity (Rattus norvegicus [26]) was 50%.
